Screening data: PubChem BioAssay, several laboratories
Rpn11 inh: inhibitors of human proteasome Rpn11 | human 26S proteasome, Ub4-pepOG fluorescence polarization; 20S core pre-blocked with epoxomicin | calls only at 20 µM | hit rate 0.59% among 360,000 | O00487;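 active = inhibition at 20 µM, scaled to each plate's controls, above about 33%, limit read from the data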
HNF4A DNA FP: change in binding of human HNF4 alpha to DNA; hit rate 0.3% among 360,000; AID 1224865; HNF4a-FITC DNA binding, fluorescence polarization, 1 h; activity change, % at 10 µM; P41235; in the data active = activity change above about 30%, passing the limit was not always enough
Target sequence (P41235 whole entry, looked up): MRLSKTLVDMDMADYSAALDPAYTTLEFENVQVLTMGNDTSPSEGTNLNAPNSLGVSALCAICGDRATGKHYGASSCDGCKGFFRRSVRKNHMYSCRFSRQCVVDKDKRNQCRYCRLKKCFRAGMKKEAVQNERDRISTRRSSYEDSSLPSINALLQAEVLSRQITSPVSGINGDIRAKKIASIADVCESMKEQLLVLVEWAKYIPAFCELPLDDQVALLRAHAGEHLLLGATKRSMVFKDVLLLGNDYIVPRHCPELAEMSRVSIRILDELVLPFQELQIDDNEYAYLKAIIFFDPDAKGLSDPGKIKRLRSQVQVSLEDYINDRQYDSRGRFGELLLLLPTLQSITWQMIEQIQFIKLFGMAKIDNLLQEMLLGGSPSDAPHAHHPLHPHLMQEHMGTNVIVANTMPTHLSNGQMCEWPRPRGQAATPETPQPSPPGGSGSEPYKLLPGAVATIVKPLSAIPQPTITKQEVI
IDE cell inh: cellular human IDE inhibition; inhibition, % at 5.59 µM; P14735; hit rate 0.41% among 320,000; HEK cells, FAbetaB cleavage, fluorescence polarization;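 active = percent inhibition above the average of all tested compounds plus 3 SD, set per screening campaign, cut at about 16% in these data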;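 also: IDE supplied by intact live HEK cells; FP after avidin binding of uncleaved biotin substrate so inhibition keeps polarization high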
CSN inh: blocks human CSN-mediated cullin deneddylation; Q92905; Purified CSN, SCF-Nedd8-OG deneddylation, fluorescence polarization; inhibition, % at 12.5 µM; hit rate 0.38% among 360,000; AID 651999;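 active = pattern-corrected inhibition above about 35%, with an unprinted fluorescence ratio check between 0.5 and 1.5, limit read from the data, passing the limit was not always enough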
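Test system: Human Csn5 produced in HEK293T cells | Compound: 12.5 µM single point | Times: 90 min, room temperature | Signal: Fluorescence polarization readout | Read-out basis: % inhibition of substrate cleavage by Csn5 | Controls: no-enzyme wells high, enzyme-with-substrate wells low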
TPT1 inh: inhibitors of Candida albicans tRNA 2'-phosphotransferase TPT1. AID 1962. recombinant caTPT1, FP RNA substrate dephosphorylation. inhibition, % at 5 µM. hit rate 0.81% among 300,000;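 active = inhibition above the mean of all tested compounds plus 3 SD, set per screening campaign, cut at about 24% in these data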
IDE cell activ: IDE (human) activation, cell-based; P14735; AID 493087; hit rate 0.073% among 340,000; HEK cells, FAbeta-B cleavage, fluorescence polarization; 0% vehicle, 100% cell-free pure enzyme wells; activation, % at 5.96 µM;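 active = activation above the mean of all tested compounds plus 3 SD, set per screening campaign, cut at about 17% in these data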
A number is an active result; . = inactive; / = not tested or not shown; + = active, no number. Shown are actives, neighbours in structure and some others; about 1.7% of the full set was active somewhere.

SMILES | Rpn11 inh | HNF4A DNA FP | IDE cell inh | CSN inh | TPT1 inh | IDE cell activ
Cc1cc(C)nc(NC(=O)Cc2ccc(Cl)cc2)c1 | . | . | . | . | . | .
CCCCCOc1ccc(N2C(=O)C(C)CNC2=S)cc1 (configuration not stated) | / | / | . | / | . | /
C[C@@H]1NC(=O)N[C@@H]1CCCCCC(=O)O | . | . | . | . | . | 51.2
CCOc1ccccc1N1CC(C(=O)NNC(=O)c2ccc(F)cc2)CC1=O (configuration not stated) | . | . | . | + | . | .
COC12CC(=O)C(C(C)=O)=C(O)C1(C)c1c(O)c(C)c(O)c(C(C)=O)c1O2 (configuration not stated) | / | 65 | / | 43 | / | /
O=c1oc(-c2cccs2)nc2ccc(Br)cc12 | . | . | . | . | . | .
COc1cc2cc(Oc3ccc4ccc(=O)oc4c3)c(=O)oc2cc1O[C@@H]1O[C@H](CO)[C@@H](O)[C@H](O)[C@H]1O | . | . | . | 38.0 | / | .
Nc1nc(CN2CCC(Cc3ccccc3)CC2)nc(Nc2ccccc2)n1 | . | 54.5 | . | . | . | .
COc1cc(/C=C2/SC(=S)N(CC(=O)O)C2=O)ccc1OC(=O)c1cccs1 | . | . | . | . | . | .
CCOc1ccc(C(=O)c2ccccc2C(=O)O)cc1OCC | . | . | . | 56.8 | . | .
COc1cc(/C=C2/C(=N)N3C(=NC2=O)SN=C3S(=O)(=O)C(C)C)ccc1OS(=O)(=O)c1ccccc1 | / | / | . | / | . | /
O=C(OCc1cc(=O)n2c(n1)sc1ccccc12)c1ccc2c(=O)n3c(nc2c1)CCC3 | . | . | . | 36.1 | . | .
COc1ccc(N=Cc2c(O)[nH]c3ccccc23)cc1 | . | . | . | . | . | .
N#Cc1c(-c2ccc(Cl)cc2)c2c([nH]c1=O)-c1ccccc1OC2 | . | . | 16 | . | . | .
c1ccc(-c2nccc(-c3ccc(-n4cnc5ccccc54)cc3)n2)cc1 | . | . | . | 73 | . | .
O=c1[nH]c2cc3c(cc2cc1C(c1nnnn1C1CCCCC1)N1CCSCC1)OCCO3 (configuration not stated) | . | . | . | 36.6 | . | .
COC(=O)c1ccc(S(=O)(=O)NNC(=O)c2ccc(S(=O)(=O)N3CCCCC3)cc2)cc1 | . | . | . | . | . | .
CC(=O)N1CCN(S(=O)(=O)c2ccc(C)cc2)C1c1ccc(N(C)C)cc1 (configuration not stated) | . | . | . | . | . | .
COc1cc2nc(SCc3ccc(F)cc3)n(Cc3cccs3)c(=N)c2cc1OC | . | . | . | . | . | .
CCN(CC)c1ccc2cc(NC(=O)CCC(=O)O)c(=O)oc2c1 | . | . | . | . | . | .
O=C(CNC(=O)c1ccc(S(=O)(=O)N2CCCC2)cc1)N/N=C/c1c(Cl)cccc1Cl | . | . | 18.2 | . | . | .
CCc1ccc2[nH]c(=O)c(CN(CCN(CC)CC)C(=O)Nc3ccccc3OC)cc2c1 | . | . | . | . | . | .
CCN(C(=O)c1cccc(S(=O)(=O)N2CCc3ccccc32)c1)C1CCS(=O)(=O)C1 (configuration not stated) | . | . | . | . | / | .
Cc1ccc(C)n1/N=C1/NC(=O)CS1 | . | . | . | 46.1 | . | .
CN(C)c1ccc(C=C2C(=O)OC(C)(C)OC2=O)cc1 | . | . | . | . | . | .
SMILES | Rpn11 inh | HNF4A DNA FP | IDE cell inh | CSN inh | TPT1 inh | IDE cell activ
Nc1ccc(S(=O)(=O)N2CCc3ccccc32)cc1 | . | 84.9 | . | . | . | .
CCc1ccc(/C=N/N2CCN(c3ccccn3)CC2)cc1 | . | 60.6 | . | . | . | .
Cc1cccc(C)c1NC(=O)Cn1cnc2c(=O)n(C)c(=O)n(C)c21 | . | . | . | . | . | .
CN1CCN(S(=O)(=O)c2ccc(N(C)Cc3ccc(OC(F)F)cc3)c([N+](=O)[O-])c2)CC1 | . | . | . | . | . | .
CC1(C)C2CC[C@]3(C)[C@H](C(=O)C=C4[C@@H]5C[C@@](C)(C(=O)O)CC[C@]5(C)CC[C@]43C)[C@@]2(C)CC[C@@H]1O[C@H]1O[C@H](C(=O)O)[C@@H](O)[C@H](O)[C@H]1O[C@@H]1O[C@H](C(=O)O)[C@@H](O)[C@H](O)[C@H]1O (some centres not stated) | . | . | / | . | / | /
COc1ccc2cc1Oc1ccc(cc1)CC1c3c(cc(OC)c4c3Oc3cc5c(cc3O4)CCNC5C2)CCN1C (configuration not stated) | . | 100 | . | . | . | .
O=C(CSC1=NS(=O)(=O)c2ccccc2N1)N1CCCCC1 | . | . | . | . | . | .
O=C(O)CCC(=O)Nc1cccc(C(=O)Nc2ccc(Br)cc2)c1 | . | 79.7 | . | . | . | .
COc1cc(OC)c2ccc(=O)oc2c1C(CC(=O)N1CCOCC1)c1ccc(N(C)C)cc1 (configuration not stated) | . | . | . | . | . | .
C[C@H]1COc2cccc(N3CCN(Cc4ccccc4F)CC3)c2S(=O)(=O)N1 | / | . | / | . | / | /
COc1ccc2nc(N3CCCCC3)c(/C=C3\SC(=S)NC3=O)cc2c1 | + | . | . | . | . | .
CCCn1c(N)c(N(CCOC)C(=O)c2cc(C)cc(C)c2)c(=O)[nH]c1=O | . | 34.6 | . | . | . | .
CCOC(=O)C1=C(CSc2nc(-c3ccccc3)ccc2C#N)OC(N)=C(C#N)C1c1cccnc1 (configuration not stated) | / | . | . | . | . | .
CNC(=S)NNC(=O)CNc1ccc(C)c(Cl)c1 | . | 53 | . | . | . | .
CCc1ccc(-c2nc(CS(=O)CC(=O)O)c(C)o2)cc1 (configuration not stated) | . | . | . | . | . | 17.9
Cc1ccc(NC(=O)CN(Cc2ccco2)Cc2ccccc2O)cc1C | . | . | . | . | . | .
COc1cccc(-c2nn(-c3ccccc3)cc2CNC(C)Cn2cncn2)c1 (configuration not stated) | . | . | . | 38 | . | .
COc1cc(O)c(C(C)=O)c(OC)c1 | . | . | / | . | / | .
CCCCCCCCCCCCCCC[C@@H](O)[C@@H](N)CO | . | 121.2 | / | 84.1 | / | .
Cc1ccc(-c2nc(C=Nc3ccc(O)cc3)c(O)o2)cc1 | . | . | / | . | / | .
N#CCC(=O)NNC(=S)NC(=O)C(c1ccccc1)c1ccccc1 | . | . | . | . | . | .
NC(=O)c1ccccc1NC(=O)c1cccc(C(=O)Nc2ccccc2C(N)=O)n1 | . | . | . | 35.2 | . | /
O=C(c1ccc2nc3ccccc3c(=O)n2c1)N1CCN(Cc2ccc3c(c2)OCO3)CC1 | . | 39 | . | . | . | .
O=C(COc1ccccc1)Nc1sc2c(c1C(=O)NCc1cccnc1)CCCC2 | . | . | . | 41 | . | .
Cc1ccccc1S(=O)(=O)c1c(C)cc(C)n(C)c1=O | . | . | . | 43 | . | .
O=C1NC(=S)S/C1=C\c1ccc(SCc2ccco2)o1 | + | . | . | . | 90.2 | .
O=C(O)COc1ccc(Cl)cc1C1CCCCC1 | . | . | / | . | / | .
